Laboratory results as given in ChEMBL document CHEMBL1147981, “Small molecule activators of SIRT1 as therapeutics for the treatment of type 2 diabetes” (Nature, 2007).
Active and inactive are the calls of the source. No cut-off for these calls is given here.

Experiments:
[1] = target: T1, NAD-dependent protein deacetylase sirtuin-3, mitochondrial (Homo sapiens, UniProt Q9NTG7); assay: Activation of SIRT3 by mass spectrometry assay
T1 sequence (Q9NTG7 whole entry): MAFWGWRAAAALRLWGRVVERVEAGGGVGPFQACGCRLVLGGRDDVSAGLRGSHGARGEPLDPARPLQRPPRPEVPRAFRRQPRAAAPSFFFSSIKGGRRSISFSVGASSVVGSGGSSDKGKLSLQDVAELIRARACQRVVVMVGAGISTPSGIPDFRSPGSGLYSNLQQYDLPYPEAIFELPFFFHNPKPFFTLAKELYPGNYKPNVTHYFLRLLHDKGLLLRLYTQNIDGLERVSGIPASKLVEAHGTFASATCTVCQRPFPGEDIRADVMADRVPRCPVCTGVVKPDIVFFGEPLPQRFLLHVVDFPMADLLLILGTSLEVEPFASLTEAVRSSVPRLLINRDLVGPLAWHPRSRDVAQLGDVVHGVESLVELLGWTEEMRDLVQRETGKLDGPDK

[2] = target: T2, NAD-dependent protein deacetylase sirtuin-2 (Homo sapiens, UniProt Q8IXJ6); assay: Activation of SIRT2 by mass spectrometry assay
T2 sequence (Q8IXJ6 whole entry): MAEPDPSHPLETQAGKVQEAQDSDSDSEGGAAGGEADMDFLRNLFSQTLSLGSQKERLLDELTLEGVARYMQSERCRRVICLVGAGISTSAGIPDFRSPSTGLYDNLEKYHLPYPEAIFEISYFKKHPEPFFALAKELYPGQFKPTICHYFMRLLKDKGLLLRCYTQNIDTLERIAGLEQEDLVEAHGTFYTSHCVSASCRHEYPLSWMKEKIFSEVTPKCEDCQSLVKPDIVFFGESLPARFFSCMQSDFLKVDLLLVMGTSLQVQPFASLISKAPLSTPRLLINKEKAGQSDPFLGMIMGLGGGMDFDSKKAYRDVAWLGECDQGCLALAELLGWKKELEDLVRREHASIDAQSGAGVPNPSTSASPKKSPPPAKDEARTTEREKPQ

[3] = target: T3, NAD-dependent protein deacetylase sirtuin-1 (Homo sapiens) (UniProt Q96EB6); assay: Activation of SIRT1 in human U2OS cells assessed as decrease in deacetylation level at 10 uM; type: cell-based
T3 sequence (whole entry): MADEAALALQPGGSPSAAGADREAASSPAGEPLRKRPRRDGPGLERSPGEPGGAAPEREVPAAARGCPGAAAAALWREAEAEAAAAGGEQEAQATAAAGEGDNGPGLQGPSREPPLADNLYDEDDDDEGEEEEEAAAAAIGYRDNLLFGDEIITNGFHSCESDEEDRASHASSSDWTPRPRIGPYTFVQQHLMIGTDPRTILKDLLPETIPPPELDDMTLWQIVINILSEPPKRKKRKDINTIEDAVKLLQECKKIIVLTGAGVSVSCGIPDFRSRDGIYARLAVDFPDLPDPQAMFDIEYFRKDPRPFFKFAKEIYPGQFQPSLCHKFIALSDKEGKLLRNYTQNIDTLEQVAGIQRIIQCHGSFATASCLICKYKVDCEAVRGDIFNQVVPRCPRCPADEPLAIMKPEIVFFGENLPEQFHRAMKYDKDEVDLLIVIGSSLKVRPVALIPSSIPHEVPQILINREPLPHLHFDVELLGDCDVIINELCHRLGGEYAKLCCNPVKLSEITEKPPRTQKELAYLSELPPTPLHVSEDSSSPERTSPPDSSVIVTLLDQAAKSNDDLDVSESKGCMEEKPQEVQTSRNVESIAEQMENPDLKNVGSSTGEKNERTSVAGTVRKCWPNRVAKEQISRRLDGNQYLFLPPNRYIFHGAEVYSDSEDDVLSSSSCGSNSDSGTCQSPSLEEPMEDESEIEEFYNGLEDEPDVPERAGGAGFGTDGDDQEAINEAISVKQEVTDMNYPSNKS
Outline: (§1)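 U-2 OS cells seeded 1.5 × 10⁴/well; compounds in DMSO added after 24 h, then doxorubicin 1 μg/ml final to induce p53. Fixed, permeabilized, immunostained for Ac-Lys382-p53 and beta-tubulin, infrared scan; background-corrected acetyl signal normalized to tubulin, then to vehicle as % acetylated p53. Replicate plates co-treated with a SIRT1-specific inhibitor.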

[4] = target: T4, NAD-dependent protein deacetylase sirtuin-1 (Homo sapiens, UniProt Q96EB6); assay: (§2) Activation of human SIRT1 expressed in Escherichia coli BL21 by mass spectrometry assay
T4 sequence (Q96EB6 whole entry): T3 sequence (whole entry)

[5] = target: T3, NAD-dependent protein deacetylase sirtuin-1 (Homo sapiens); assay: as §2
[6] = target: T3, NAD-dependent protein deacetylase sirtuin-1 (Homo sapiens); assay: Activation of human SIRT1 assessed as decrease in Km of enzyme for acetylated peptide substrate by mass spectrometry assay
[7] = target: T4, NAD-dependent protein deacetylase sirtuin-1; assay: Binding affinity to human SIRT1 by isothermal titration calorimetry
[8] = test system: Rattus norvegicus; assay: Increase in glucose disposal rate in po dosed Zucker fa/fa rat relative to control; type: functional
Outline: (§3)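 Cannulated 10-week-old fa/fa Zucker rats, unrestrained. D-[3-3H]glucose prime 7.5 μCi, then infused at 0.167 μCi/min; basal samples at -10 and 0 min for hepatic glucose production. From 0 min, insulin at 25 mU/kg/min plus variable 50% dextrose infusion; plasma insulin and FFA at 0 and 120 min.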

[9] = test system: Mus musculus; assay: Reduction of glucose levels in DIO C57BL/6 mouse model at 100 mg/kg, po during insulin tolerance test; type: functional, organism-based; design: dose 100 mg/kg
Outline: (§4)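 Male C57BL/6 mice, started at nine weeks, fed 60%-fat diet until mean weight ~40 g; 6-10 per group; once-daily oral gavage in 2% HPMC + 0.2% DOSS. Fed glucose at 2, 4, 6, 8, 10 weeks; IPGTT after 5 weeks; ITT after 10 weeks. One-way ANOVA with Dunnett's test vs control, p<0.05.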

[10] = target: T3, NAD-dependent protein deacetylase sirtuin-1 (Homo sapiens); assay: Activation of human SIRT1-D (219-664) construct by mass spectrometry assay relative to control
[11] = test system: Rattus norvegicus; assay: Reduction of blood insulin level in po dosed Zucker fa/fa rat after 3 weeks by glucose tolerance test; type: functional
Outline: (§5)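 On day 26 of daily oral dosing, fa/fa Zucker rats fasted 5 h, then gavaged with 1 g/kg dextrose; tail-vein glucose at 0, 15, 30, 60, 90 min; plasma for insulin at 0, 15, 30, 60 min.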

[12] = target: T3, NAD-dependent protein deacetylase sirtuin-1 (Homo sapiens); assay: Activation of human SIRT1-B (172-664) construct by mass spectrometry assay relative to control
[13] = target: T3, NAD-dependent protein deacetylase sirtuin-1 (Homo sapiens); assay: Activation of human SIRT1-H (240-664) construct by mass spectrometry assay relative to control
[14] = target: T3, NAD-dependent protein deacetylase sirtuin-1 (Homo sapiens); assay: Activation of human SIRT1-F (230-664) construct by mass spectrometry assay relative to control
[15] = test system: Mus musculus; assay: Increase in mitochondrial capacity in DIO C57BL/6 mouse model assessed as citrate synthase activity at 100 mg/kg, po after 10 weeks; type: functional; conditions: in the assay text read “after 11 weeks” for “after 10 weeks”
Outline: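 Citrate synthase activity in gastrocnemius and epididymal white adipose tissue after 11 weeks of daily oral dosing in high-fat-fed C57BL/6 mice; five mice per group closest to the group's mean fasting glucose were selected.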

[16] = target: T3, NAD-dependent protein deacetylase sirtuin-1 (Homo sapiens); assay: Activation of human SIRT1-A (156-664) construct by mass spectrometry assay relative to control
[17] = test system: Rattus norvegicus; assay: Increase in adipose insulin sensitivity in po dosed Zucker fa/fa rat assessed as plasma free fatty acid level relative to control; type: functional; outline: as §3
[18] = test system: Rattus norvegicus; assay: Reduction of blood glucose level in po dosed Zucker fa/fa rat assessed as glucose level after 3 weeks by glucose tolerance test; type: functional; outline: as §5
[19] = test system: Rattus norvegicus; assay: Increase in insulin sensitivity in po dosed Zucker fa/fa rat assessed as hepatic glucose production relative to control; type: functional, organism-based; outline: as §3
[20] = test system: Rattus norvegicus; assay: Increase in insulin-induced glucose disposal rate into skeletal muscle in po dosed Zucker fa/fa rat relative to control; type: functional
[21] = target: T3, NAD-dependent protein deacetylase sirtuin-1 (Homo sapiens); assay: Activation of human SIRT1-C construct by mass spectrometry assay relative to control
[22] = test system: Mus musculus; assay: Reduction of blood glucose level in diabetic Lep ob/ob mouse model at 100 mg/kg, po after 1 week; type: functional, organism-based; design: dose 100 mg/kg
Outline: (§6)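 ob/ob mice received at 6 weeks, kept on 60%-fat diet from at least one week before study; ~40-45 g; grouped by body weight and glucose; once-daily oral gavage in 2% HPMC + 0.2% DOSS. One-way ANOVA with Dunnett's test vs control, p<0.05.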

[23] = test system: Mus musculus; assay: Reduction of hyperinsulinemia in DIO C57BL/6 mouse model at 100 mg/kg, po after 4 weeks; type: functional, organism-based; design: dose 100 mg/kg
[24] = AUC in C57BL/6 mouse at 100 mg/kg/day, po; type: ADME, organism-based; design: route oral; conditions: plasma
Outline: (§7)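 Oral gavage in 2% HPMC + 0.2% DOSS (hydrochloride salt) to male C57BL/6 mice, 18-22 g, 3 per dose group per time point; blood taken at 5, 30, 120 and 360 min after dosing after CO2 sacrifice; plasma drug levels measured.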

[25] = species: Mus musculus; assay: Reduction of insulin level in chow-fed C57BL/6 mouse; type: functional, organism-based
[26] = target: T3, NAD-dependent protein deacetylase sirtuin-1 (Homo sapiens); assay: Activation of SIRT1 in human U2OS cells assessed as decrease in p53 deacetylation level at 0.10 uM; type: cell-based; outline: as §1
[27] = Terminal half life in C57BL/6 mouse at 100 mg/kg/day, po; type: ADME, organism-based; design: route oral; conditions: in vivo; outline: as §7
[28] = AUC in Sprague-Dawley rat at 100 mg/kg/day, po; type: ADME, organism-based; design: route oral; conditions: plasma
[29] = species: Rattus norvegicus; assay: Reduction in hepatic gluconeogenesis in Zucker fa/fa rat assessed as glucose response by pyruvate tolerance test relative to control; type: functional, organism-based
Outline: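 Day 22 of daily oral dosing in fa/fa Zucker rats: after overnight fast, sodium pyruvate 1 g/kg ip in 0.9% NaCl; tail-vein glucose at 0, 30, 40, 50, 60 and 90 min.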

[30] = test system: Mus musculus; assay: Reduction of fasting blood glucose in DIO C57BL/6 mouse model at 100 mg/kg, po assessed as glucose level by glucose tolerance test; type: functional; outline: as §4
[31] = test system: Rattus norvegicus; assay: Increase in glucose infusion rate required to maintain euglycaemia in po dosed Zucker fa/fa rat relative to control; type: functional; outline: as §3
[32] = Terminal half life in Sprague-Dawley rat at 100 mg/kg/day, po; type: ADME, organism-based; design: route oral; conditions: in vivo
[33] = target: T3, NAD-dependent protein deacetylase sirtuin-1 (Homo sapiens); assay: Activation of human SIRT1-G (235-664) construct by mass spectrometry assay relative to control
[34] = Bioavailability in C57BL/6 mouse at 100 mg/kg/day, po; type: ADME, organism-based; conditions: in vivo
Outline: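 Male C57BL/6 mice (18-22 g, 3 per group per time point). Oral dosing by gavage in 2% HPMC + 0.2% DOSS, compared with tail-vein iv dosing in 10% ethanol/40% PEG/50% water.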

[35] = target: T3, NAD-dependent protein deacetylase sirtuin-1 (Homo sapiens); assay: Activation of human SIRT1-E (225-664) construct by mass spectrometry assay relative to control
[36] = test system: Mus musculus; assay: Effect on body weight in diabetic Lep ob/ob mouse model at 100 mg/kg, po; type: functional, organism-based; design: dose 100 mg/kg; outline: as §6
[37] = Bioavailability in Sprague-Dawley rat administered at 10 mg/kg, iv; type: ADME, organism-based; conditions: in vivo

For COc1cc(C(=O)Nc2ccccc2-c2cn3c(CN4CCNCC4)csc3n2)cc(OC)c1OC, the EC50 [1] was greater than 300 µM, the EC50 [2] was greater than 300 µM and the Activity [3] was “Active”. The EC50 [4] was 2.9 µM, the Activity [5] was 447% and the Activity [6] was “Active”. The Kd [7] was 16.2 µM.

In the case of O=C(Nc1ccccc1-c1cn2c(CN3CCNCC3)csc2n1)c1cnc2ccccc2n1, the Activity [8] is reported as 20%, the Activity [9] is reported as “Active” and the Activity [10] is reported as 1.3. It also gave an Activity [11] of 25 ng/min/dL, an Activity [12] of 5.8 and an Activity [13] of 2. For the same compound, the Activity [14] was 1.5, the Activity [15] was 15% and the Activity [16] was 5.9. The Activity [17] was 40%, the Activity [18] was 2490 mg/min/dL and the Activity [19] was “Active”. For the same compound, the Activity [20] was 55%, the Activity [21] was 5.6 and the EC50 [1] was greater than 300 µM. The EC50 [2] was 37 µM, the Activity [22] was “Active” and the Activity [23] was “Active”. For the same compound, the AUC [24] was 7890 ng·h/mL, the Activity [25] was “inactive” and the Activity [26] was “Active”. For the same compound, the Activity [5] was 781%, the Activity [6] was “Active” and the half-life [27] was 5 h. The AUC [28] was 3710 ng·h/mL, the Activity [29] was “Active” and the Activity [30] was 462 mg/h/dL. The Activity [31] was 35%, the half-life [32] was 8.4 h and the Activity [33] was 1.9. For the same compound, the bioavailability [34] was 50%, the Activity [35] was 1.6 and the Activity [36] was “inactive”. The bioavailability [37] was 25%.
